Assay results reported in ChEMBL document CHEMBL4665875, “Synthesis, biological evaluation and in silico modeling of novel pan-genotypic NS5A inhibitors” (Bioorg Med Chem, 2020).

How the values were obtained:
[1] = Cytotoxicity against HCV genotype 1b NS5A infected human HuH7 cells assessed as reduction in cell viability measured after 72 hrs by CellTiter-Glo assay; conditions: HuH7 cells infected with HCV genotype 1b NS5A
[2] = biological target: T1, Nonstructural protein 5A (Hepatitis C virus) (UniProt Q5L478); experiment: Potency index, ratio of AV-4025 IC50 to test compound IC50 for inhibition of HCV genotype 3a NS5A infected in Huh7 cells assessed as reduction in viral replication incubated 3 days and measured by bright Glo-luciferase reporter gene assay; type: cell-based; conditions: Hepatitis C virus subtype 3a; time 3.0 day
T1 sequence (whole entry): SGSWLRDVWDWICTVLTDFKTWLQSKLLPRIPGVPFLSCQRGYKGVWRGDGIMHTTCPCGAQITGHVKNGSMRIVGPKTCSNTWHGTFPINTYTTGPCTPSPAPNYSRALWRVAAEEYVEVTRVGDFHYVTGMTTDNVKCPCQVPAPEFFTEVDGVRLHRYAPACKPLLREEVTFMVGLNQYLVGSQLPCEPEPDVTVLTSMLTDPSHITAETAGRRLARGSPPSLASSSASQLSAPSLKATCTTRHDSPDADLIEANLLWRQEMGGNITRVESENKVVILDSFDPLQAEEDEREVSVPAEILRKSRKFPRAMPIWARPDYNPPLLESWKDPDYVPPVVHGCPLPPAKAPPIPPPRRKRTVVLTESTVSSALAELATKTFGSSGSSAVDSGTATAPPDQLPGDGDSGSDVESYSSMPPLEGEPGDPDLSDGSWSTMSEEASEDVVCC

[3] = MRT (0 to infinity) in Sprague-Dawley rat at 10 mg/kg, po measured after 24 hrs by LC-MS/MS analysis; type: ADME, organism-based; conditions: in vivo
Summary of the method: (§1)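 Male Sprague-Dawley rats (8–10 weeks), jugular-vein catheterized and fasted 12 h with water available. Oral dose of 10 mg/kg given in 0.5% methyl cellulose. Blood taken into EDTA at 15, 30 min and 1, 2, 4, 8 and 24 h. Plasma protein-precipitated with acetonitrile containing tolbutamide internal standard, held at −20 °C for 15 min, centrifuged, then analysed by LC-MS/MS.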

[4] = MRTlast in Sprague-Dawley rat at 2 mg/kg, iv measured after 24 hrs by LC-MS/MS analysis; type: ADME, organism-based; conditions: in vivo
Summary of the method: (§2)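 Male Sprague-Dawley rats (8–10 weeks), jugular-vein catheterized and fasted 12 h with water available. Intravenous dose of 2 mg/kg given in 10% DMSO/10% Solutol/80% 0.05 M N-methylglucamine. Blood taken into EDTA at 5, 15, 30 min and 1, 2, 4, 8 and 24 h. Plasma precipitated with acetonitrile plus tolbutamide internal standard, then analysed by LC-MS/MS.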

[5] = Cmax in Sprague-Dawley rat at 2 mg/kg, iv measured after 24 hrs by LC-MS/MS analysis; type: ADME, organism-based; set-up: route intravenous, dose 2 mg/kg, time 24 hrs; conditions: in vivo
Summary of the method: as §2

[6] = Tmax in Sprague-Dawley rat at 2 mg/kg, iv measured after 24 hrs by LC-MS/MS analysis; type: ADME, organism-based; conditions: in vivo
Summary of the method: as §2

[7] = AUC (0 to infinity) in Sprague-Dawley rat at 10 mg/kg, po measured after 24 hrs by LC-MS/MS analysis; type: ADME, organism-based; set-up: route oral, time 24 hrs, dose 10 mg/kg; conditions: in vivo
Summary of the method: as §1

[8] = Tmax in Sprague-Dawley rat at 10 mg/kg, po measured after 24 hrs by LC-MS/MS analysis; type: ADME, organism-based; conditions: in vivo
Summary of the method: as §1

[9] = Half life in Sprague-Dawley rat at 10 mg/kg, po measured after 24 hrs by LC-MS/MS analysis; type: ADME, organism-based; conditions: in vivo
Summary of the method: as §1

[10] = Half life in Sprague-Dawley rat at 2 mg/kg, iv measured after 24 hrs by LC-MS/MS analysis; type: ADME, organism-based; conditions: in vivo
Summary of the method: as §2

[11] = Cmax in Sprague-Dawley rat at 10 mg/kg, po measured after 24 hrs by LC-MS/MS analysis; type: ADME, organism-based; set-up: route oral, time 24 hrs, dose 10 mg/kg; conditions: in vivo
Summary of the method: as §1

[12] = MRTlast in Sprague-Dawley rat at 10 mg/kg, po measured after 24 hrs by LC-MS/MS analysis; type: ADME, organism-based; conditions: in vivo
Summary of the method: as §1

[13] = AUC (0 to infinity) in Sprague-Dawley rat at 2 mg/kg, iv measured after 24 hrs by LC-MS/MS analysis; type: ADME, organism-based; set-up: route intravenous, dose 2 mg/kg, time 24 hrs; conditions: in vivo
Summary of the method: as §2

[14] = AUClast in Sprague-Dawley rat at 2 mg/kg, iv measured after 24 hrs by LC-MS/MS analysis; type: ADME, organism-based; set-up: route intravenous, time 24 hrs, dose 2 mg/kg; conditions: in vivo
Summary of the method: as §2

[15] = Oral bioavailability in Sprague-Dawley rat at 10 mg/kg, po measured after 24 hrs by LC-MS/MS analysis; type: ADME, organism-based; conditions: in vivo
Summary of the method: as §1

[16] = AUClast in Sprague-Dawley rat at 10 mg/kg, po measured after 24 hrs by LC-MS/MS analysis; type: ADME, organism-based; set-up: route oral, dose 10 mg/kg, time 24 hrs; conditions: in vivo
Summary of the method: as §1

[17] = MRT (0 to infinity) in Sprague-Dawley rat at 2 mg/kg, iv measured after 24 hrs by LC-MS/MS analysis; type: ADME, organism-based; conditions: in vivo
Summary of the method: as §2

What does the source list for COC(=O)N[C@H](C(=O)N1CCC[C@H]1c1ncc(-c2ccc(C#CC#Cc3cnc([C@@H]4CCCN4C(=O)[C@H](NC(=O)OC)c4ccccc4)[nH]3)cc2)[nH]1)C(C)C?
CC50 at 72 h [1]: > 10 µM; Ratio IC50 [2]: 13

Which CC50 at 72 h [1] does the source give for COC(=O)N[C@H](C(=O)N1CCC[C@H]1c1ncc(-c2ccc(C#CC#Cc3cnc([C@@H]4CCCN4C(=O)[C@H](NC(=O)OC)c4ccccc4)[nH]3)c(-c3ccc(-c4ccccc4)cc3)c2)[nH]1)C(C)C here?
Its CC50 at 72 h is over 10 µM.

For COC(=O)N[C@H](C(=O)N1CCC[C@H]1c1ncc(-c2ccc(C#CC#Cc3cnc([C@@H]4CCCN4C(=O)[C@H](NC(=O)OC)c4ccccc4)[nH]3)c(-c3cccc(F)c3F)c2)[nH]1)C(C)C.Cl.Cl, which MRT inf [3] is on record?
Its MRT inf is 0.4 h.

What about the MRT last at 24 h [4] of the same compound?
The MRT last at 24 h was 3.2 h.

What about the CC50 at 72 h [1] of the same compound?
Its CC50 at 72 h is over 10 µM.

What about the Cmax [5] of the same compound?
The Cmax was 1160 ng/mL.

What about the Tmax [6] of the same compound?
The Tmax was 4.98 min.

What about the AUC ([7]; 24 h) of the same compound?
Its AUC is 328.7 ng·h/mL.

And the Tmax ([8]; 10 mg/kg, 24 h)?
The Tmax was 0.7 h.

And the t1/2 ([9]; 10 mg/kg, 24 h)?
The t1/2 was 2.5 h.

What about the half-life [10] of the same compound?
The half-life was 3.2 h.

And the Cmax ([11]; 24 h)?
Its Cmax is 15.2 ng/mL.

And the MRT last at 24 h [12]?
Its MRT last at 24 h is 0.3 h.

What about the AUC(0-inf) [13] of the same compound?
The AUC(0-inf) was 2730 ng·h/mL.

What about the AUC(0-t) at 24 h [14] of the same compound?
Its AUC(0-t) at 24 h is 2720 ng·h/mL.

What about the bioavailability [15] of the same compound?
Its bioavailability is 2.4%.

And the AUC(0-t) at 24 h [16]?
The AUC(0-t) at 24 h was 271 ng·h/mL.

And the MRT inf [17]?
Its MRT inf is 3.3 h.

For COC(=O)N[C@H](C(=O)N1CCC[C@H]1c1ncc(-c2ccc(C#CC#Cc3cnc([C@@H]4CCCN4C(=O)[C@H](NC(=O)OC)c4ccccc4)[nH]3)c(-c3cccc(F)c3F)c2)[nH]1)C(C)C, which MRT inf [3] is on record?
The MRT inf was 1.5 h.

What about the MRT last at 24 h [4] of the same compound?
The MRT last at 24 h was 4.2 h.

What about the Cmax [5] of the same compound?
Its Cmax is 114 ng/mL.

What about the Tmax [6] of the same compound?
The Tmax was 4.98 min.

And the AUC(0-inf) ([7]; Sprague-Dawley)?
Its AUC(0-inf) is 61.7 ng·h/mL.

And the Tmax ([8]; Sprague-Dawley, read-out: Tmax)?
The Tmax was 1 h.

And the half-life ([9]; Sprague-Dawley)?
The half-life was 0.6 h.

And the half-life [10]?
Its half-life is 4.6 h.

And the Cmax ([11]; Sprague-Dawley, read-out: Cmax)?
Its Cmax is 38.3 ng/mL.

What about the MRT last at 24 h [12] of the same compound?
The MRT last at 24 h was 1.4 h.

What about the AUC(0-inf) [13] of the same compound?
Its AUC(0-inf) is 285 ng·h/mL.

And the AUC(0-t) at 24 h [14]?
Its AUC(0-t) at 24 h is 279 ng·h/mL.

And the bioavailability [15]?
The bioavailability was 4.3%.

And the AUC(0-t) at 24 h [16]?
Its AUC(0-t) at 24 h is 58.7 ng·h/mL.

What about the MRT inf [17] of the same compound?
Its MRT inf is 4.7 h.

For COC(=O)N[C@H](C(=O)N1CCC[C@H]1c1ncc(C#CC#Cc2c(F)cc(-c3cnc([C@@H]4CCCN4C(=O)[C@@H](NC(=O)OC)C(C)C)[nH]3)cc2-c2ccccc2)[nH]1)C(C)C, which CC50 at 72 h [1] is on record?
The CC50 at 72 h was over 10 µM.

Which CC50 at 72 h [1] does the source give for COC(=O)N[C@H](C(=O)N1CCC[C@H]1c1ncc(-c2ccc(C#CC#Cc3cnc([C@@H]4CCCN4C(=O)[C@H](NC(=O)OC)c4ccccc4)[nH]3)c(-c3cccc(-c4ccccc4)c3)c2)[nH]1)C(C)C here?
The CC50 at 72 h was over 10 µM.

Which CC50 at 72 h [1] does the source give for COC(=O)N[C@H](C(=O)N1CCC[C@H]1c1ncc(C#CC#Cc2ccc(-c3cnc([C@@H]4CCCN4C(=O)[C@@H](NC(=O)OC)C(C)C)[nH]3)cc2-c2ccc3ccccc3c2)[nH]1)C(C)C here?
Its CC50 at 72 h is over 10 µM.

For COC(=O)N[C@H](C(=O)N1CCC[C@H]1c1ncc(-c2ccc(C#CC#Cc3cnc([C@@H]4CCCN4C(=O)[C@H](NC(=O)OC)c4ccccc4)[nH]3)c(-c3ccc(N4CCN(C)CC4)cc3)c2)[nH]1)C(C)C, which CC50 at 72 h [1] is on record?
Its CC50 at 72 h is over 10 µM.

With COC(=O)N[C@H](C(=O)N1CCC[C@H]1c1ncc(-c2ccc(C#CC#Cc3cnc([C@@H]4CCCN4C(=O)[C@H](NC(=O)OC)c4ccccc4)[nH]3)c(N3CCN(C)CC3)c2)[nH]1)C(C)C as the compound, how does the CC50 at 72 h [1] read?
Its CC50 at 72 h is over 10 µM.

For COC(=O)N[C@H](C(=O)N1CCC[C@H]1c1ncc(-c2cc(F)c(C#CC#Cc3cnc([C@@H]4CCCN4C(=O)[C@H](NC(=O)OC)c4ccccc4)[nH]3)c(-c3ccccc3)c2)[nH]1)C(C)C, which CC50 at 72 h [1] is on record?
The CC50 at 72 h was over 10 µM.

Which CC50 at 72 h [1] does the source give for COC(=O)N[C@H](C(=O)N1CCC[C@H]1c1ncc(-c2ccc(C#CC#Cc3cnc([C@@H]4CCCN4C(=O)[C@H](NC(=O)OC)c4ccccc4)[nH]3)c(N(C)c3ccccc3)c2)[nH]1)C(C)C here?
Its CC50 at 72 h is over 10 µM.

For COC(=O)N[C@H](C(=O)N1CCC[C@H]1c1ncc(-c2ccc(C#CC#Cc3cnc([C@@H]4CCCN4C(=O)[C@H](NC(=O)OC)c4ccccc4)[nH]3)c(-c3ccc(C(C)(C)C)cc3)c2)[nH]1)C(C)C, which CC50 at 72 h [1] is on record?
The CC50 at 72 h was over 10 µM.
